# Most compounds without a hit are left out; they make up all but 1.6% or so of the library.
# LANA-H2B inh – blocks KSHV LANA binding to histone H2A/H2B; cell-free LANA-H2A/H2B peptide, fluorescence polarization; inhibition, % (concentration not given with the values); 0.6% of 320,000 active; in the data active = inhibition mostly above about 10%, no sharp cut-off; inactive = mostly below about 6.7%
# GASC-1 inh – human JMJD2C demethylase inhibition | GST-JMJD2C(1-420) H3K9me3 demethylation, DELFIA europium | 0.069% of 330,000 active | inhibition, % at 2.35 µM;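 active = more than half of a compound's replicate wells show inhibition beyond 50%, single wells judged on their own value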;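 note: signal counts dimethyl H3K9 product captured on neutravidin plate; 0% = median of DMSO wells and 100% = 0.3 times that DMSO median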
# Pemphigus Ab inh – inhibitors of pemphigus antibody binding to human desmoglein-3. DSG3-coupled beads, scFv-anti-DSG3-GFP binding, flow cytometry; active compounds read low. binding (percent of control), % at 10 µM. 0.48% of 310,000 active. AID 588358;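 active = binding more than 3 SD below its plate's average and above zero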;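 note: hits lower antibody fragment binding to DSG3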
# T cell modulator – T cell immune modulation candidate; 2C CD8+ T cell-vesicle binding, flow cytometry; active compounds read low; response (vesicle binding), % at 7 µM; 0.068% of 330,000 active; AID 2052;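 active = response, share of CD8 T cells binding vesicles, and their 90th percentile fluorescence all below set limits, cut at about 80% in these data, passing the limit was not always enough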;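 note: values below 100% mean blocked vesicle binding to the CD8+ T cells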
#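 Assay system: 2C TCR transgenic mouse naive CD8+ T cells, MACS-purified | Read-out: CD8+ gate FL2 mean fluorescence as % of same-row positive control | Signal: High-throughput flow cytometry with anti-B7-1 and anti-CD8 staining | Timing: Binding step 1.5 h, 37 °C, antibody labelling 20 min, ice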
# HDAC3 inh – blocks human histone deacetylase 3; O15379; recombinant HDAC3, fluorogenic peptide/trypsin coupled, fluorescence; inhibition, % at 8.3 µM; 0.15% of 320,000 active; AID 2718; in the data active = inhibition above about 26%, passing the limit was not always enough
# Arr AP2 block – human beta-arrestin and AP2 interaction inhibition | FITC-arrestin peptide / GST-AP2 beads, flow cytometry; AP2 beta2 appendage carries R879A mutation | inhibition, % at 10 µM | 0.31% of 340,000 active;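 active = inhibition above a set limit, near 3 SD of compounds lacking own fluorescence, cut at about 54% in these data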;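 note: plate controls were DMSO wells for no effect and 5 µM unlabelled arrestin peptide for full effect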
#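 System: GST-AP2 R879A bound to glutathione beads, E. coli-expressed. Also added: 50 nM FITC-arrestin peptide. Schedule: compound with beads 12 min RT, then probe 1 h RT. Signal: bead flow cytometry, FITC channel. Read-out basis: percent response.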
# Arr AP2 CP1 – human beta-arrestin and AP2 interaction inhibition, cherry pick. shares compounds with Arr AP2 block. GST-AP2 beads, FITC arrestin peptide binding, flow cytometry; GST-fused beta2-adaptin appendage, R879A mutant. inhibition, % at 10 µM. 2% of 1,300 active;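 active = inhibition above a set limit, roughly 3 SD of non-fluorescent compound noise, cut at about 38% in these data; inactive = inhibition at or below that limit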;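 note: loss of bead fluorescence from 50 nM FITC arrestin peptide bound to appendage; 0% = negative control wells and 100% = excess unlabelled arrestin peptide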
# GST GSH counter – counter-screen for beta-arrestin AP2 inhibitors: GST-GSH bead binding | shares compounds with Arr AP2 block | GST-fluorescein binding to GSH beads, fluorescence | inhibition, % at 10 µM | 2% of 1,300 active | AID 588338;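 active = inhibition above 50%, about 3 SD of the inhibition seen with non-fluorescent compounds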;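 note: fluorescein maleimide labelled GST captured on 4 micron glutathione beads; higher means more loss of bead fluorescence from quenching or blocked binding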
# An asterisk follows results filed as active; i = inactive; u = inconclusive; x = not tested or not shown.
SMILES,LANA-H2B inh,GASC-1 inh,Pemphigus Ab inh,T cell modulator,HDAC3 inh,Arr AP2 block,Arr AP2 CP1,GST GSH counter
CN(C)S(=O)(=O)c1ccc(C(=O)NCc2nnc(SCC(=O)N3CCCC3)o2)cc1,-1.2,12.2,x,282.0,-1.0,-6.4,x,x
COc1ccc(C2NC(=S)NC3=C2CCCC3=C2SCCS2)cc1 (stereo not drawn),2.5,0.3,87.1,210.4,u,23.3,x,x
Cc1ccc(NC(=O)CCS(=O)(=O)c2ccccc2)cc1S(=O)(=O)N1CCCCCC1,x,x,102.2,x,x,58.1*,-9.8,0.2
CCOC(=O)C1=C(COC(=O)CCOc2ccccc2C)NC(=O)NC1C (stereo not drawn),-0.9,-5.6,105.2,367.7,2.9,0.7,-9.8,-8.4
COC(=O)Cn1c(=NC(=O)c2cc(-c3cccs3)nc3ccccc23)sc2cc(S(N)(=O)=O)ccc21,-0.3,-9.0,77.1,425.2,-9.8,63.4*,0.1,-6.5
CCOc1ccccc1OCCCC(=O)N1CCN(S(=O)(=O)c2ccccc2C#N)CC1,x,x,99.6,x,x,x,x,x
Cc1cccc(NC(=O)CNC(=O)CN2C(=O)NC(C)(CCC(C)C)C2=O)c1C (stereo not drawn),x,x,115.2,x,x,13.6,x,x
COCCn1c(=S)[nH]c2cc(C(=O)N3CC(C)CC(C)C3)ccc2c1=O (stereo not drawn),-8.7,0.3,100.5,644.5,-3.0,-17.4,x,x
CCC(=O)N1c2ccccc2NC2=C(C(=O)CC(c3ccco3)C2)C1c1ccco1 (stereo not drawn),-1.3,-0.6,96.0,227.5,1.3,7.7,x,x
Cc1nn(-c2ccccn2)c2c1C(c1ccsc1)C1=C(CCCC1=O)N2 (stereo not drawn),-3.2,-5.5,110.8,395.8,-1.2,105.4*,-11.5,2.8
COc1ccc(Cl)cc1NS(=O)(=O)c1cccc(C(=O)NCC2(N(C)C)CCCCC2)c1,-2.1,17.0,101.4,211.7,6.7,39.4,4.2,-2.2
COCCN1C(=O)/C(=C/c2ccc(N3CCCC3)cc2C)SC1=S,-3.7,-13.7,300.3,418.6,-5.9,103.0*,-20.6,-1.8
CCn1ncc(Cl)c1C(=O)Nc1cc([N+](=O)[O-])ccc1OC,0.4,7.1,87.1,80.1,-0.4,105.5*,-1.8,13.8
CCCC(=O)N(Cc1cc(=O)[nH]c2ccccc12)c1ccccc1C,4.8,6.8,102.8,330.9,1.1,60.9*,8.3,-1.2
O=c1cc(C(F)(F)F)nc(SC/C=C/c2ccccc2)[nH]1,0.4,-1.6,99.3,462.4,-3.1,-9.4,x,x
CCOC(=O)c1sc2ncn(CC(=O)Nc3cc(C)on3)c(=O)c2c1C,x,x,102.9,414.7,x,63.1*,12.5,-2.3
CCC(C)NC(=O)C1CCC(CNS(=O)(=O)c2cccc3nsnc23)CC1 (stereo not drawn),-0.9,u,x,327.1,3.5,54.4*,1.5,1.5
Nc1cccc2cc(-c3ccccc3)oc12,x,5.9,95.6,567.7,-7.5,31.0,x,x
CC[C@H]1c2[nH]c3ccccc3c2C[C@@H]2C(=O)N(c3ccc(F)cc3)C(=O)N21,-9.3,x,97.9,441.9,2.6,10.8,x,x
C/C(=N\NC(=O)CNc1ccc(F)cc1)c1cc2ccccc2o1,-0.7,-4.5,104.2,138.8,-2.6,63.7*,11.1,-0.4
Cc1ccc(C(=O)N2CCC(C(=O)c3ccc(F)cc3)CC2)cc1,x,x,110.5,x,x,58.1*,-0.3,-5.2
COCCn1c(-c2ccco2)csc1=Nc1cccnc1,-19.6,1.3,95.8,188.4,3.5,-5.2,x,x
CCOc1ccc(-n2c(SCC(=O)Nc3cc(C)on3)nnc2-c2c[nH]c3ccccc23)cc1,1.6,-4.4,101.5,819.1,-2.7,4.2,x,x
CCOC(=O)C1=C(COC(=O)CCOc2ccc(OCC)cc2)NC(=O)NC1C (stereo not drawn),1.0,6.1,x,585.3,9.5,-5.9,-0.1,1.0
Cc1[nH]nc2c(=S)[nH]c(=O)[nH]c12,x,x,97.2,x,x,x,x,x
SMILES,LANA-H2B inh,GASC-1 inh,Pemphigus Ab inh,T cell modulator,HDAC3 inh,Arr AP2 block,Arr AP2 CP1,GST GSH counter
O=C(Nc1cccc(S(=O)(=O)N2CCOCC2)c1)c1cc(=O)[nH]c2ccccc12,1.7,5.4,102.5,368.2,1.0,20.2,1.0,-1.0
O=C(/C=C/c1ccccc1)NCCS(=O)(=O)N1CCN(c2ccccc2)CC1,2.2,-3.4,100.7,560.9,4.7,54.6*,-4.1,-8.5
O=C(COC(=O)c1cc(=O)[nH]c2ccccc12)NCc1ccc(Cl)cc1,-1.2,4.9,98.6,363.0,-6.0,-2.2,x,x
CNc1cccc2c1C(=O)c1ccccc1C2=O,-3.6,7.7,88.4,691.4,2.1,66.5*,2.6,2.7
Cc1cc2nc(/C(C#N)=C\c3ccc(-c4ccccc4C(=O)O)o3)[nH]c2cc1C,-7.4,6.8,110.9,292.8,-0.9,54.4*,5.8,14.7
CCOc1ccc(NC(=O)Nc2cnccn2)cc1,-0.2,31.4,88.7,338.6,2.3,5.5,-2.0,-7.2
COc1cc(C(=O)Nc2cc(Cl)ccc2-n2cncn2)ccc1OC(F)F,4.6,-1.9,99.2,490.5,-2.6,25.1,x,x
COc1ccc(-c2csc3ncnc(N4CCN(c5ccccc5O)CC4)c23)cc1,0.7,-0.1,95.6,311.8,-1.3,55.8*,-12.0,-3.3
COc1ccccc1N1CCN(C(=O)CSc2ncnc3scc(-c4ccccc4)c23)CC1,0.3,-3.4,102.0,230.5,-1.7,60.3*,4.5,1.9
Cc1cc(NC(=O)CSc2nnc(-c3ccco3)n2Cc2ccccc2)no1,-4.8,9.4,104.6,152.4,9.2,-3.9,x,x
COc1cccc(CN(C)c2nc(-c3cccs3)nc3ccccc23)c1,4.2,0.3,104.2,645.3,1.6,55.0*,-11.1,-3.4
Cc1ccc(OCC(COCc2ccccc2)NC(C)C)cc1 (stereo not drawn),3.3,1.9,94.8,574.2,-7.1,2.7,x,x
CCN(CC(=O)Nc1c(F)cccc1F)C(=O)CCN1C(=O)c2cccc([N+](=O)[O-])c2C1=O,-0.6,-7.3,98.8,274.8,1.6,5.8,x,x
CCNc1nc(SC(C)C(=O)Nc2ccccc2)nc(N(C)C)n1 (stereo not drawn),-2.6,-5.6,114.5,276.9,-2.6,4.9,x,x

# Screens from PubChem.
